Results from ChEMBL document CHEMBL1158829, “Oxygenated pimarane diterpenes from Kaempferia marginata” (J Nat Prod, 2005).
Values after ≈ are worked out from the molar mass of the structure shown.

Experiments:
[1] = tested on: Mycobacterium tuberculosis; assay: Antitubercular activity against Mycobacterium tuberculosis H37Ra after 4 days by microplate alamar blue assay; type: functional; details: 96 h
Procedure, shortened: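 Mycobacterium tuberculosis H37Ra tested by Microplate Alamar Blue Assay, reporting minimum inhibitory concentration (MIC). Rifampicin, kanamycin and isoniazid were the positive controls.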

Plasmodium falciparum = assay: Antimalarial activity against multidrug-resistant Plasmodium falciparum K1 after 42 hrs by [3H]hypoxanthine uptake; type: functional, organism-based
Procedure, shortened: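 Plasmodium falciparum K1 (multidrug-resistant) was kept in continuous culture. In vitro activity was quantified with a microculture radioisotope technique.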

Candida albicans = assay: Antifungal activity against Candida albicans ATCC 90028 by XTT assay; type: functional, organism-based
Procedure, shortened: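 Candida albicans ATCC 90028 tested by a tetrazolium/formazan colorimetric method, with IC50 as the read-out. Amphotericin B served as the positive control and DMSO as the negative control.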

SMILES: C=C[C@]1(C)C=C2CC[C@]3(C)[C@](C)(CCC[C@]3(C)O)[C@@]2(C)CC1
- MIC [1]: 25 µg/mL (≈ 82.6 µM)

SMILES: C=C[C@]1(C)C=C2C(=O)C[C@H]3C(C)(C)C[C@H](O)[C@H](O)[C@]3(C)[C@H]2CC1
- MIC [1]: > 100 µg/mL

SMILES: C=C[C@]1(C)C=C2CC[C@]3(C)[C@](C)(CC[C@H](C(C)=O)[C@]3(C)O)[C@@]2(C)CC1
- MIC [1]: 50 µg/mL (≈ 145 µM)

SMILES: C=C[C@]1(C)C=C2CC[C@H]3C(C)(C)CC[C@H](O)[C@]3(C)[C@H]2[C@H](O)C1
- IC50 (Plasmodium falciparum): 3.2 µg/mL (≈ 10.5 µM)

SMILES: C=C[C@]1(C)C=C2CC[C@H]3C(C)(C)C[C@H](O)[C@H](O)[C@]3(C)[C@H]2[C@H](O)C1
- IC50 (Plasmodium falciparum): 8.8 µg/mL (≈ 27.5 µM)
- MIC [1]: > 100 µg/mL
- IC50 (Candida albicans): 17.5 µg/mL (≈ 54.6 µM)

SMILES: C=C[C@]1(C)C=C2[C@H](O)C[C@H]3C(C)(C)CC[C@H](O)[C@]3(C)[C@H]2[C@H](O)C1
- MIC [1]: > 100 µg/mL
